This note sets out measurements from ChEMBL document CHEMBL4251703, “Linker Variation and Structure-Activity Relationship Analyses of Carboxylic Acid-based Small Molecule STAT3 Inhibitors” (ACS Med Chem Lett, 2018).

Active and inactive are the calls of the source. No cut-off for these calls is given here. A value given as a limit tells only on which side of the number the result lay.

Sequence of Signal transducer and activator of transcription 3 (Mus musculus) (P42227 whole entry): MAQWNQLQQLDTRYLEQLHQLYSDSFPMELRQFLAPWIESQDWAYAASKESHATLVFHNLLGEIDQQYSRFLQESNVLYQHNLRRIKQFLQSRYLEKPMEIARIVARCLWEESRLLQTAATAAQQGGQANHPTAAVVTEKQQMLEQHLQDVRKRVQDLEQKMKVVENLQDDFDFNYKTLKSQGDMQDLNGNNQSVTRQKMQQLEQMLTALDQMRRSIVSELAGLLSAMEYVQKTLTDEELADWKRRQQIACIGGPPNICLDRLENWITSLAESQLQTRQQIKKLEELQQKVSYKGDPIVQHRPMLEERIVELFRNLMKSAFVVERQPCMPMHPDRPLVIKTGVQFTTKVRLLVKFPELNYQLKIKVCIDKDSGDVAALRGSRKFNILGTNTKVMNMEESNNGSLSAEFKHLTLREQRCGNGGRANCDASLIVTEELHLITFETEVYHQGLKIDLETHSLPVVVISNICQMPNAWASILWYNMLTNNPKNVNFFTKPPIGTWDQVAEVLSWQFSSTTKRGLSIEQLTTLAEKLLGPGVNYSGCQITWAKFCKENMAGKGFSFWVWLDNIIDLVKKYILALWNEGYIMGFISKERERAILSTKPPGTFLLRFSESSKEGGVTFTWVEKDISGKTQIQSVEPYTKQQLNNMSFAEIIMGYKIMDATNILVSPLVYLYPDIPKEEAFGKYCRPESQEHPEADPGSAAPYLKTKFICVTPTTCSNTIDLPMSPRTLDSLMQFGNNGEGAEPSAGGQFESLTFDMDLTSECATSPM

One assay has as its target Signal transducer and activator of transcription 3 (Homo sapiens) (UniProt P40763). The assay is described as follows: Inhibition of STAT3 in human MDA-MB-231 cells assessed as reduction in p-STAT3(Y705) level at 5 uM after 1 to 24 hrs by immunoblot analysis. It counts as cell-based. Background: A western blot detects proteins with antibodies after separation by electrophoresis.
Consider `O=C(O)c1ccc(N(Cc2ccc(C3CCCCC3)cc2)C(=O)[C@H]2CCCN2S(=O)(=O)c2c(F)c(F)c(F)c(F)c2F)c(F)c1`, for which the “p-STAT3(Y705) reduction (qualitative call)” value is “Active”.

A further assay deals with Signal transducer and activator of transcription 3 (Mus musculus, UniProt P42227). The experiment in a line: (§1) Inhibition of STAT3 DNA binding activity in mouse NIH/3T3 nuclear extract preincubated for 30 mins followed by [32P]hSIE addition measured after 30 mins by electrophoretic mobility shift assay. In short, it runs like this: (§2)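 STAT3 DNA-binding was measured by EMSA using nuclear extracts of equal total protein from v-Src-transformed fibroblasts containing activated STAT3. Extracts were preincubated for 30 min with 0–100 μM compound, then incubated with radiolabeled hSIE probe.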
Sequence of Signal transducer and activator of transcription 3 (P42227 whole entry): as above
A word on the IC50: it is the concentration that inhibits the measured activity by half. As to `CN(CC(=O)N(Cc1ccc(C2CCCCC2)cc1)c1ccc(C(=O)O)c(O)c1)S(=O)(=O)c1cc(C(F)(F)F)cc(C(F)(F)F)c1`, the IC50 is greater than 26 µM.
On the same count and under the same terms, in the case of `CN(CC(=O)N(Cc1ccc(C2CCCCC2)cc1)c1ccc(C(=O)O)c(O)c1)S(=O)(=O)c1cc(F)cc(F)c1F` it was greater than 26 µM; in that of `CN(CC(=O)N(Cc1ccc(C2CCCCC2)cc1)c1ccc(C(=O)O)c(Cl)c1)S(=O)(=O)c1c(F)c(F)c(F)c(F)c1F`, 8.6 to 14.4 µM.
Turning to `CN(CC(=O)N(Cc1ccc(C2CCCCC2)cc1)c1ccc(C(=O)O)c(O)c1)S(=O)(=O)c1cc(F)ccc1F`, the IC50 is greater than 26 µM.
The same measure, in the same setting: in the case of `O=C(NO)c1ccc(N(Cc2ccc(C3CCCCC3)cc2)C(=O)[C@H]2CCCN2S(=O)(=O)c2c(F)c(F)c(F)c(F)c2F)cc1O` it was 5.5 µM.
As for `C[C@@H](C(=O)N(Cc1ccc(C2CCCCC2)cc1)c1ccc(C(=O)NO)c(O)c1)N(C)S(=O)(=O)c1c(F)c(F)c(F)c(F)c1F`, the concentration for half-maximal inhibition (IC50) stood at 6.8 µM.
On the same count and under the same terms, with `CN(CC(=O)N(Cc1ccc(C2CCCCC2)cc1)c1ccc(C(=O)O)c(O)c1)S(=O)(=O)c1ccc(F)c(F)c1F` the figure was greater than 26 µM; with `CN(CC(=O)N(Cc1ccc(C2CCCCC2)cc1)c1ccc(C(=O)O)c(O)c1)S(=O)(=O)c1cc(F)cc(F)c1`, greater than 26 µM.
The same measure, in the same setting: with `CN(CC(=O)N(Cc1ccc(C2CCCCC2)cc1)c1ccc(C(=O)O)c(O)c1)S(=O)(=O)c1c(F)cc(F)cc1F` the figure was greater than 26 µM; with `CN(CC(=O)N(Cc1ccc(C2CCCCC2)cc1)c1ccc(C(=O)O)c(O)c1)S(=O)(=O)c1cccnc1`, greater than 26 µM.

Another assay concerns the target Signal transducer and activator of transcription 3 (Mus musculus) (UniProt P42227). The description is as §1. In short, it runs like this: as §2
Take `CN([C@@H](CC(=O)O)C(=O)N(Cc1ccc(C2CCCCC2)cc1)c1ccc(C(=O)O)c(O)c1)S(=O)(=O)c1c(F)c(F)c(F)c(F)c1F`: the inhibition entry was “inactive”.
Still for that read-out and setting: with `Cc1cc(N(Cc2ccc(C3CCCCC3)cc2)C(=O)CN(C)S(=O)(=O)c2c(F)c(F)c(F)c(F)c2F)ccc1C(=O)O` the entry was “inactive”; with `O=C(O)c1ccc(N(Cc2ccc(C3CCCCC3)cc2)C(=O)[C@H]2CCCN2C(=O)c2c(F)c(F)c(F)c(F)c2F)cc1O`, “inactive”; with `O=C(O)c1ccc(N(Cc2ccc(C3CCCCC3)cc2)C(=O)[C@H]2CCCN2S(=O)(=O)c2cc(F)cc(F)c2F)cc1O`, “inactive”.
On the same count and under the same terms, with `O=C(O)c1ccc(N(Cc2ccc(C3CCCCC3)cc2)C(=O)[C@H]2CCCN2S(=O)(=O)c2c(F)cc(F)c(F)c2F)cc1O` the entry was “inactive”; with `Cc1cc(C(=O)O)cc(C)c1N(Cc1ccc(C2CCCCC2)cc1)C(=O)CN(C)S(=O)(=O)c1c(F)c(F)c(F)c(F)c1F`, “inactive”.
On the same count and under the same terms, with `CN(CC(=O)N(Cc1ccc(C2CCC(F)(F)CC2)cc1)c1ccc(C(=O)O)c(O)c1)S(=O)(=O)c1c(F)c(F)c(F)c(F)c1F` the entry was “inactive”.
As to `CN(CC(=O)N(Cc1ccc(C2CCOCC2)cc1)c1ccc(C(=O)O)cc1)S(=O)(=O)c1c(F)c(F)c(F)c(F)c1F`, the inhibition result is “inactive”.
On the same count and under the same terms, with `CN(CC(=O)N(Cc1ccc(N2CCCCC2)cc1)c1ccc(C(=O)O)cc1)S(=O)(=O)c1c(F)c(F)c(F)c(F)c1F` the entry was “inactive”.
On the same count and under the same terms, in the case of `C[C@H](O)[C@H](C(=O)N(Cc1ccc(C2CCCCC2)cc1)c1ccc(C(=O)O)c(O)c1)N(C)S(=O)(=O)c1c(F)c(F)c(F)c(F)c1F` it was “Active”.
For the compound `CN(CC(=O)N(Cc1ccc(C2CCNCC2)cc1)c1ccc(C(=O)O)c(O)c1)S(=O)(=O)c1c(F)c(F)c(F)c(F)c1F`, the inhibition result was “inactive”.
On the same count and under the same terms, in the case of `CN([C@H](CN)C(=O)N(Cc1ccc(C2CCCCC2)cc1)c1ccc(C(=O)O)c(O)c1)S(=O)(=O)c1c(F)c(F)c(F)c(F)c1F` it was “Active”; in that of `CN([C@H](CO)C(=O)N(Cc1ccc(C2CCCCC2)cc1)c1ccc(C(=O)NO)cc1)S(=O)(=O)c1c(F)c(F)c(F)c(F)c1F`, “Active”.
Regarding `CN([C@H](CCO)C(=O)N(Cc1ccc(C2CCCCC2)cc1)c1ccc(C(=O)O)c(O)c1)S(=O)(=O)c1c(F)c(F)c(F)c(F)c1F`, the inhibition result was “Active”.
On the same count and under the same terms, with `CN(CC(=O)N(Cc1ccc(C2CCOCC2)cc1)c1ccc(C(=O)O)c(O)c1)S(=O)(=O)c1c(F)c(F)c(F)c(F)c1F` the entry was “inactive”; with `C[C@H](C(=O)N(Cc1ccc(C2CCOCC2)cc1)c1ccc(C(=O)[O-])c(O)c1)N(C)S(=O)(=O)c1c(F)c(F)c(F)c(F)c1F.[Na+]`, “inactive”.
In the case of `CN([C@@H](CN)C(=O)N(Cc1ccc(C2CCCCC2)cc1)c1ccc(C(=O)O)c(O)c1)S(=O)(=O)c1c(F)c(F)c(F)c(F)c1F`, the inhibition entry was “inactive”.
On the same count and under the same terms, in the case of `O=C(O)c1ccc(N(Cc2ccc(C3CCCCC3)cc2)C(=O)[C@H]2CCCN2Cc2c(F)c(F)c(F)c(F)c2F)cc1O` it was “inactive”.
As for `CN(CC(=O)N(Cc1ccc(C2=CCCCCC2)cc1)c1ccc(C(=O)O)cc1)S(=O)(=O)c1c(F)c(F)c(F)c(F)c1F`, the inhibition result was “inactive”.
For the compound `CN([C@@H](CCO)C(=O)N(Cc1ccc(C2CCCCC2)cc1)c1ccc(C(=O)O)c(O)c1)S(=O)(=O)c1c(F)c(F)c(F)c(F)c1F`, the inhibition result is “inactive”.
As to `CN([C@H](CO)C(=O)N(Cc1ccc(C2CCCCC2)cc1)c1ccc(C(=O)O)c(O)c1)S(=O)(=O)c1c(F)c(F)c(F)c(F)c1F`, the inhibition entry is “Active”.
On the same count and under the same terms, with `CN(CC(=O)N(Cc1ccc(C2CCCCC2)cc1)c1ncc(C(=O)O)o1)S(=O)(=O)c1c(F)c(F)c(F)c(F)c1F` the entry was “inactive”; with `CN([C@H](CC(=O)O)C(=O)N(Cc1ccc(C2CCCCC2)cc1)c1ccc(C(=O)O)c(O)c1)S(=O)(=O)c1c(F)c(F)c(F)c(F)c1F`, “Active”; with `CN(CC(=O)N(Cc1ccc(C2CCCCC2)cc1)c1ccc(C(=O)O)c(O)c1)Cc1c(F)c(F)c(F)c(F)c1F`, “inactive”.
Same read-out and setting: with `C[C@H](C(=O)N(Cc1ccc(C2CCCCC2)cc1)c1ccc(C(=O)O)c(F)c1)N(C)S(=O)(=O)c1c(F)c(F)c(F)c(F)c1F` the entry was “inactive”.
For the compound `C[C@H](C(=O)N(Cc1ccc(C2CCCCC2)cc1)c1c(F)cc(C(=O)O)cc1F)N(C)S(=O)(=O)c1c(F)c(F)c(F)c(F)c1F`, the inhibition entry is “inactive”.
As for `C[C@H](C(=O)N(Cc1ccc(C2CCCCC2)cc1)c1ccc2c(c1)CNC2=O)N(C)S(=O)(=O)c1c(F)c(F)c(F)c(F)c1F`, the inhibition entry was “inactive”.
With `CN(CC(=O)N(Cc1ccc(C2CCCCC2)nc1)c1ccc(C(=O)O)c(O)c1)S(=O)(=O)c1c(F)c(F)c(F)c(F)c1F`, the inhibition result was “inactive”.
As for `CC[C@@H](C(=O)N(Cc1ccc(C2CCCCC2)cc1)c1ccc(C(=O)O)c(O)c1)N(C)S(=O)(=O)c1c(F)c(F)c(F)c(F)c1F`, the inhibition entry was “inactive”.
Still for that read-out and setting: with `CN(CC(=O)N(Cc1ccc(C2CCOCC2)cc1)c1ccc(C(=O)NO)c(O)c1)S(=O)(=O)c1c(F)c(F)c(F)c(F)c1F` the entry was “inactive”; with `CN([C@@H](CO)C(=O)N(Cc1ccc(C2CCCCC2)cc1)c1ccc(C(=O)O)c(O)c1)S(=O)(=O)c1c(F)c(F)c(F)c(F)c1F`, “inactive”.
As to `CN(CC(=O)N(Cc1ccc(C2CCCCC2)cc1)c1nc(C(=O)O)co1)S(=O)(=O)c1c(F)c(F)c(F)c(F)c1F`, the inhibition result was “inactive”.
On the same count and under the same terms, with `CC[C@H](C(=O)N(Cc1ccc(C2CCC(F)(F)CC2)cc1)c1ccc(C(=O)O)c(O)c1)N(C)S(=O)(=O)c1c(F)c(F)c(F)c(F)c1F` the entry was “inactive”.
Same read-out and setting: in the case of `CN(CC(=O)N(Cc1ccc(C2CCCCC2)cc1)c1ccc(C(=O)O)c(O)c1)C(=O)c1c(F)c(F)c(F)c(F)c1F` it was “inactive”.
Same read-out and setting: with `CN(CC(=O)N(Cc1ccc(C2CCCCC2)cc1)c1cccc(CC(=O)O)c1)S(=O)(=O)c1c(F)c(F)c(F)c(F)c1F` the entry was “inactive”; with `CN(CC(=O)N(Cc1ccc(C2CCCCCC2)cc1)c1ccc(C(=O)O)cc1)S(=O)(=O)c1c(F)c(F)c(F)c(F)c1F`, “inactive”; with `C[C@@H](O)[C@@H](C(=O)N(Cc1ccc(C2CCCCC2)cc1)c1ccc(C(=O)O)c(O)c1)N(C)S(=O)(=O)c1c(F)c(F)c(F)c(F)c1F`, “inactive”.
Consider `CN(CC(=O)N(Cc1ccc(C2CCCCC2)cc1)c1ccc(C(=O)O)[n+]([O-])c1)S(=O)(=O)c1c(F)c(F)c(F)c(F)c1F`, for which the inhibition entry was “inactive”.
With `CN(CC(=O)N(Cc1ccc(C2CCCCC2)cc1)c1ccc(C(=O)O)nc1)S(=O)(=O)c1c(F)c(F)c(F)c(F)c1F`, the inhibition result was “inactive”.
Still for that read-out and setting: with `C[C@H](C(=O)N(Cc1ccc(C2CCCCC2)cc1)c1ccc2cn[nH]c2c1)N(C)S(=O)(=O)c1c(F)c(F)c(F)c(F)c1F` the entry was “inactive”.
Still for that read-out and setting: in the case of `CN([C@H](CO)C(=O)N(Cc1ccc(C2CCCCC2)cc1)c1ccc(C(=O)O)cc1)S(=O)(=O)c1c(F)c(F)c(F)c(F)c1F` it was “Active”; in that of `CC[C@H](C(=O)N(Cc1ccc(C2CCCCC2)cc1)c1ccc(C(=O)O)c(O)c1)N(C)S(=O)(=O)c1c(F)c(F)c(F)c(F)c1F`, “Active”.

In another assay the target is Signal transducer and activator of transcription 3 (Homo sapiens) (UniProt P40763). The experiment in a line: Inhibition of STAT3 in human MDA-MB-468 cells assessed as reduction in p-STAT3(Y705) level at 5 uM after 1 to 24 hrs by immunoblot analysis. The format is cell-based.
Sequence of Signal transducer and activator of transcription 3 (Homo sapiens) (P40763 whole entry): as the sequence (P42227 whole entry) above, with D760E counted along it
`O=C(O)c1ccc(N(Cc2ccc(C3CCCCC3)cc2)C(=O)[C@H]2CCCN2S(=O)(=O)c2c(F)c(F)c(F)c(F)c2F)c(F)c1`: the inhibition entry was “Active”.
